Assay results taken from ChEMBL document CHEMBL4673173, “Cyrene(TM) is a green alternative to DMSO as a solvent for antibacterial drug discovery against ESKAPE pathogens” (RSC Med Chem, 2020).
In brackets after ≈: the same amount, converted by molar mass. Where a name gives a salt, the structure may show the parent alone. Activity calls are given as the source filed them. No cut-off for these calls is given here. Bridge positions count the residues as written; N and C are the ends. Square brackets hold non-standard residues; d marks the D form. Peptide text beside a SMILES is read from it. * marks the point of attachment. X1 = CC[C@H](C)CCCCC(=O)*; Dab = NCC[C@H](N)C(=O)O

What was measured:
[1] = tested on: Acinetobacter baumannii; assay: Antibacterial activity against Acinetobacter baumannii ATCC 19606 by broth microdilution method; format: functional, ATCC 19606 = CIP 70.34 = JCM 6841
How it was run: (§1)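 Antibiotics were dissolved as stock solutions in either DMSO or Cyrene™, neat or mixed with water, at 5–10 mM (stock). Each drug was tested in parallel with both vehicles. Growth inhibition was read as MIC80 […]. NA means no activity at the highest concentration tested.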

[2] = tested on: Klebsiella pneumoniae; assay: Antibacterial activity against Klebsiella pneumoniae ATCC 700603 by broth microdilution method; format: functional; how it was run: as §1
[3] = tested on: Staphylococcus aureus; assay: Antibacterial activity against Staphylococcus aureus ATCC 43300 by broth microdilution method; format: functional; how it was run: as §1
[4] = tested on: Escherichia coli; assay: Antibacterial activity against Escherichia coli ATCC 25922 by broth microdilution method; format: functional; how it was run: as §1
[5] = tested on: Pseudomonas aeruginosa; assay: Antibacterial activity against Pseudomonas aeruginosa […] by broth microdilution method; format: functional; how it was run: as §1
[6] = tested on: Enterococcus faecalis; assay: Antibacterial activity against Enterococcus faecalis ATCC 51299 by broth microdilution method; format: functional; how it was run: as §1
[7] = tested on: Acinetobacter baumannii; assay: Antibacterial activity against Acinetobacter baumannii ATCC 19606 using DMSO as solvent by broth microdilution method; format: functional; conditions: ATCC 19606 = CIP 70.34 = JCM 6841
[8] = tested on: Klebsiella pneumoniae; assay: Antibacterial activity against Klebsiella pneumoniae ATCC 700603 using cyrene as solvent by broth microdilution method; format: functional
[9] = tested on: Pseudomonas aeruginosa; assay: Antibacterial activity against Pseudomonas aeruginosa ATCC 27893 using cyrene as solvent by broth microdilution method; format: functional
[10] = tested on: Staphylococcus aureus; conditions: ATCC 43300
[11] = tested on: Enterococcus faecalis; conditions: ATCC 51299
[12] = tested on: Escherichia coli; assay: Antibacterial activity against Escherichia coli ATCC 25922 using DMSO as solvent by broth microdilution method; format: functional
[13] = tested on: Acinetobacter baumannii; assay: Antibacterial activity against Acinetobacter baumannii ATCC 19606 using cyrene as solvent by broth microdilution method; format: functional; conditions: ATCC 19606 = CIP 70.34 = JCM 6841
[14] = tested on: Enterococcus faecalis; conditions: ATCC 51299; remark: listed apart in the source
[15] = tested on: Pseudomonas aeruginosa; assay: Antibacterial activity against Pseudomonas aeruginosa ATCC 27893 using DMSO as solvent by broth microdilution method; format: functional
[16] = tested on: Klebsiella pneumoniae; assay: Antibacterial activity against Klebsiella pneumoniae ATCC 700603 using DMSO as solvent by broth microdilution method; format: functional
[17] = tested on: Staphylococcus aureus; conditions: ATCC 43300; remark: listed apart in the source
[18] = tested on: Escherichia coli; assay: Antibacterial activity against Escherichia coli ATCC 25922 using cyrene as solvent by broth microdilution method; format: functional
[19] = tested on: Staphylococcus aureus; assay: microbe, parasite or virus in culture; format: functional; conditions: ATCC 43300
[20] = tested on: Enterococcus faecalis; assay: microbe, parasite or virus in culture; format: functional; conditions: ATCC 51299
[21] = tested on: Staphylococcus aureus; assay: microbe, parasite or virus in culture; format: functional; conditions: ATCC 43300; remark: listed apart in the source
[22] = tested on: Enterococcus faecalis; assay: microbe, parasite or virus in culture; format: functional; conditions: ATCC 51299; remark: listed apart in the source
[23] = tested on: Acinetobacter baumannii; conditions: ATCC 19606 = CIP 70.34 = JCM 6841
[24] = tested on: Acinetobacter baumannii; conditions: ATCC 19606 = CIP 70.34 = JCM 6841; remark: listed apart in the source
[25] = tested on: Escherichia coli; conditions: ATCC 25922
[26] = tested on: Klebsiella pneumoniae; conditions: 700603
[27] = tested on: Pseudomonas aeruginosa; conditions: ATCC 27893
[28] = tested on: Escherichia coli; conditions: ATCC 25922; remark: listed apart in the source
[29] = tested on: Pseudomonas aeruginosa; conditions: ATCC 27893; remark: listed apart in the source
[30] = tested on: Klebsiella pneumoniae; conditions: 700603; remark: listed apart in the source

O=C1CC[C@H]2CO[C@@H]1O2
MIC80 [1]: 8 %v/v | MIC80 [2]: 8 %v/v | MIC80 [3]: 8 %v/v | MIC80 [4]: 5 %v/v | MIC80 [5]: 8 %v/v | MIC80 [6]: 4 %v/v

CC[C@H](C)CCCCC(=O)N[C@@H](CCN)C(=O)N[C@H](C(=O)N[C@@H](CCN)C(=O)N[C@H]1CCNC(=O)[C@H]([C@@H](C)O)NC(=O)[C@H](CCN)NC(=O)[C@H](CCN)NC(=O)[C@H](CC(C)C)NC(=O)[C@@H](Cc2ccccc2)NC(=O)[C@H](CCN)NC1=O)[C@@H](C)O (X1-[Dab]T[Dab][Dab][Dab][dF]L[Dab][Dab]T; lactam 4-C)
MIC80 [7]: 1.6 µM (≈ 1.93 µg/mL) | MIC80 [8]: 1.6 µM (≈ 1.93 µg/mL) | MIC80 [9]: 3.1 µM (≈ 3.73 µg/mL) | MIC80 [10]: inactive | MIC80 [11]: inactive | MIC80 [12]: 1.6 µM (≈ 1.93 µg/mL) | MIC80 [13]: 1.6 µM (≈ 1.93 µg/mL) | MIC80 [14]: inactive | MIC80 [15]: 3.1 µM (≈ 3.73 µg/mL) | MIC80 [16]: 1.6 µM (≈ 1.93 µg/mL) | MIC80 [17]: inactive | MIC80 [18]: 1.6 µM (≈ 1.93 µg/mL)

O=C(O)c1cn(C2CC2)c2cc(N3CCNCC3)c(F)cc2c1=O [CIPROFLOXACIN HYDROCHLORIDE]
MIC80 [19]: 1.6 µM | MIC80 [7]: 1.6 µM | MIC80 [8]: 0.39 µM | MIC80 [9]: 0.39 µM | MIC80 [20]: 0.39 µM | MIC80 [13]: 1.6 µM | MIC80 [15]: 0.39 µM | MIC80 [21]: 1.6 µM | MIC80 [16]: 0.39 µM | MIC80 [22]: 0.39 µM

C[S+](C)[O-] [DIMETHYL SULFOXIDE]
MIC80 [1]: 16 %v/v | MIC80 [2]: 16 %v/v | MIC80 [3]: 16 %v/v | MIC80 [4]: 10 %v/v | MIC80 [5]: 16 %v/v | MIC80 [6]: 8 %v/v

C[C@H]1COc2c(N3CCN(C)CC3)c(F)cc3c(=O)c(C(=O)O)cn1c23 [LEVOFLOXACIN]
MIC80 [19]: 0.78 µM (≈ 0.282 µg/mL) | MIC80 [7]: 0.39 µM (≈ 0.141 µg/mL) | MIC80 [8]: 0.78 µM (≈ 0.282 µg/mL) | MIC80 [9]: 1.6 µM (≈ 0.578 µg/mL) | MIC80 [20]: 0.19 µM (≈ 0.0687 µg/mL) | MIC80 [12]: 0.019 µM (≈ 0.00687 µg/mL) | MIC80 [13]: 0.39 µM (≈ 0.141 µg/mL) | MIC80 [15]: 1.6 µM (≈ 0.578 µg/mL) | MIC80 [21]: 0.78 µM (≈ 0.282 µg/mL) | MIC80 [16]: 0.78 µM (≈ 0.282 µg/mL) | MIC80 [22]: 0.39 µM (≈ 0.141 µg/mL) | MIC80 [18]: 0.019 µM (≈ 0.00687 µg/mL)

CC1(C)S[C@@H]2[C@H](NC(=O)Cc3ccccc3)C(=O)N2[C@H]1C(=O)O [PENICILLIN G SODIUM]
MIC80 [23]: inactive | MIC80 [19]: 34 µM | MIC80 [24]: inactive | MIC80 [25]: inactive | MIC80 [26]: inactive | MIC80 [11]: inactive | MIC80 [27]: inactive | MIC80 [28]: inactive | MIC80 [29]: inactive | MIC80 [14]: inactive | MIC80 [21]: 34 µM | MIC80 [30]: inactive

CN(C)[C@@H]1C(O)=C(C(N)=O)C(=O)[C@@]2(O)C(O)=C3C(=O)c4c(O)cccc4[C@@](C)(O)[C@H]3C[C@@H]12 [TETRACYCLINE]
MIC80 [19]: 0.78 µM (≈ 0.347 µg/mL) | MIC80 [7]: 25 µM (≈ 11.1 µg/mL) | MIC80 [9]: 25 µM (≈ 11.1 µg/mL) | MIC80 [26]: inactive | MIC80 [11]: inactive | MIC80 [12]: 3.13 µM (≈ 1.39 µg/mL) | MIC80 [13]: 12.5 µM (≈ 5.56 µg/mL) | MIC80 [14]: inactive | MIC80 [15]: 25 µM (≈ 11.1 µg/mL) | MIC80 [21]: 0.78 µM (≈ 0.347 µg/mL) | MIC80 [30]: inactive | MIC80 [18]: 3.13 µM (≈ 1.39 µg/mL)

NC[C@H]1O[C@H](O[C@H]2[C@H](O)[C@@H](O[C@H]3O[C@H](CO)[C@@H](O)[C@H](N)[C@H]3O)[C@H](N)C[C@@H]2N)[C@H](N)C[C@@H]1O [TOBRAMYCIN]
MIC80 [7]: 3.1 µM (≈ 1.45 µg/mL) | MIC80 [8]: 13 µM (≈ 6.08 µg/mL) | MIC80 [9]: 1.6 µM (≈ 0.748 µg/mL) | MIC80 [10]: inactive | MIC80 [11]: inactive | MIC80 [12]: 0.78 µM (≈ 0.365 µg/mL) | MIC80 [13]: 3.1 µM (≈ 1.45 µg/mL) | MIC80 [14]: inactive | MIC80 [15]: 1.6 µM (≈ 0.748 µg/mL) | MIC80 [16]: 13 µM (≈ 6.08 µg/mL) | MIC80 [17]: inactive | MIC80 [18]: 0.78 µM (≈ 0.365 µg/mL)

CN[C@H](CC(C)C)C(=O)N[C@H]1C(=O)N[C@@H](CC(N)=O)C(=O)N[C@H]2C(=O)N[C@H]3C(=O)N[C@H](C(=O)N[C@H](C(=O)O)c4cc(O)cc(O)c4-c4cc3ccc4O)[C@H](O)c3ccc(c(Cl)c3)Oc3cc2cc(c3O[C@@H]2O[C@H](CO)[C@@H](O)[C@H](O)[C@H]2O[C@H]2C[C@](C)(N)[C@H](O)[C@H](C)O2)Oc2ccc(cc2Cl)[C@H]1O [VANCOMYCIN HYDROCHLORIDE]
MIC80 [23]: inactive | MIC80 [19]: 0.39 µM | MIC80 [24]: inactive | MIC80 [25]: inactive | MIC80 [26]: inactive | MIC80 [20]: 13 µM | MIC80 [27]: inactive | MIC80 [28]: inactive | MIC80 [29]: inactive | MIC80 [21]: 0.39 µM | MIC80 [22]: 13 µM | MIC80 [30]: inactive
